What was measured:
Mus musculus [1] = test: Antitumor activity expressed as a ratio of tumor volumes of test (T) animals compared to control (C) animals(100) at a dose of 12.5 mg/kg/day; assay type: functional
Summary of the method: (§1)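 BDF1 female mice in groups of 5 received 10^6 M5076 cells im into the left leg on day 0. Drug was dissolved in 10-20% DMSO in arachis oil and given ip daily on days 1-17; controls got vehicle only. Tumor volumes were measured on days 12, 16, 20 and 24. T/C = test/control tumor volume ×100.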

Mus musculus [2] = test: Number of M5076 reticulum cell sarcoma bearing mice survived among the tested (5) on day 24 after treating with compound dose of 12.5 mg/Kg/day; assay type: functional; summary of the method: as §1
[3] = biological target: T1, Bifunctional dihydrofolate reductase-thymidylate synthase (Toxoplasma gondii, UniProt Q07422); test: Inhibitory activity against Dihydrofolate reductase from Toxoplasma gondii was evaluated using 90 uM dihydrofolic acid as substrate
T1 sequence (Q07422 whole entry): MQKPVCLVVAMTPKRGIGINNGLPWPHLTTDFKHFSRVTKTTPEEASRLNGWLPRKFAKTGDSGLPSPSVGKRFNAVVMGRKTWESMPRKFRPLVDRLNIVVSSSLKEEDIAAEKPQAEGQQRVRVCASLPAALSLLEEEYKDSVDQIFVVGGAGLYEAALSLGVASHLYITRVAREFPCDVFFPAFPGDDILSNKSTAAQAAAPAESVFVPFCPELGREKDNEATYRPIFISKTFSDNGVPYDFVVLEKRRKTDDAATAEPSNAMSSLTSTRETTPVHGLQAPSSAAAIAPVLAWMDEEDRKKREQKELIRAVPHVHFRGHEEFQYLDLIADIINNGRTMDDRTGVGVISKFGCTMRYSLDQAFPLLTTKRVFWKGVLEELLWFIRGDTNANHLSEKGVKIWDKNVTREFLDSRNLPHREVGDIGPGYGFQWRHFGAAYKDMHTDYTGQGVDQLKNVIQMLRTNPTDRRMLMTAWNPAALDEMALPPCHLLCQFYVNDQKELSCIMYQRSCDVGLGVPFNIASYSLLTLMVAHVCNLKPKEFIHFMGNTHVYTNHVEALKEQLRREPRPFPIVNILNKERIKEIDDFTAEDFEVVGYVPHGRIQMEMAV

Mus musculus [4] = test: Number of M5076 reticulum cell sarcoma bearing mice survived among the tested (5) on day 24 after treating with compound dose of 25 mg/Kg/day; assay type: functional; summary of the method: as §1
Mus musculus [5] = test: Antitumor activity expressed as a ratio of tumor volumes of test (T) animals compared to control (C) animals(100) at a dose of 25 mg/kg/day; assay type: functional; summary of the method: as §1
Mus musculus [6] = test: Antitumor activity expressed as a ratio of tumor volumes of test (T) animals compared to control (C) animals(100) at a dose of 3.125 mg/kg/day; assay type: functional; summary of the method: as §1
Mus musculus [7] = test: Number of M5076 reticulum cell sarcoma bearing mice survived among the tested (5) on day 24 after treating with compound dose of 3.125 mg/Kg/day; assay type: functional; summary of the method: as §1

SMILES | IC50 [3] [nM] | other results
CCc1nc(N)nc(N)c1-c1ccc(N(C)Cc2ccc(C(=O)NC)cc2)c([N+](=O)[O-])c1 | 7.4 | T/C (Mus musculus [1]): 15%; Survivors (Mus musculus [2]): 5
CCOC(=O)CCC(NC(=O)c1ccc(CNc2ccc(-c3c(N)nc(N)nc3CC)cc2[N+](=O)[O-])cc1)C(=O)OCC (stereo not drawn) | 7.1 | 
CCc1nc(N)nc(N)c1-c1ccc(N(C)Cc2ccc(C(=O)O)cc2)c([N+](=O)[O-])c1 | 3.1 | T/C (Mus musculus [1]): 100%; Survivors (Mus musculus [2]): 5
CCc1nc(N)nc(N)c1-c1ccc(NCc2ccc(C(=O)N(C)C)cc2)c([N+](=O)[O-])c1 | 7.9 | 
CCc1nc(N)nc(N)c1-c1ccc(NCc2ccc(S(N)(=O)=O)cc2)c([N+](=O)[O-])c1 | 5.8 | 
CCc1nc(N)nc(N)c1-c1ccc(NCc2ccc(C(=O)NC(CCC(=O)O)C(=O)O)cc2)c([N+](=O)[O-])c1 (stereo not drawn) | 6.2 | 
CCc1nc(N)nc(N)c1-c1ccc(NCc2ccc(C(=O)N3CCCCC3)cc2)c([N+](=O)[O-])c1 | 140 | 
CCc1nc(N)nc(N)c1-c1ccc(N(C)Cc2ccc(C3=NC(C)(C)CO3)cc2)c([N+](=O)[O-])c1 | 14 | 
CCc1nc(N)nc(N)c1-c1ccc(NCc2ccc(C(=O)O)cc2)c([N+](=O)[O-])c1 | 1.8 | 
CCc1nc(N)nc(N)c1-c1ccc(NCc2ccc(C(=O)NC)cc2)c([N+](=O)[O-])c1 | 4.3 | 
CCc1nc(N)nc(N)c1-c1ccc(NCc2ccc(C3OCCO3)cc2)c([N+](=O)[O-])c1 | 15 | 
CCc1nc(N)nc(N)c1-c1ccc(NCc2ccc(C(N)=O)cc2)c([N+](=O)[O-])c1 | 3.7 | 
CCc1nc(N)nc(N)c1-c1ccc(N(C)Cc2ccccc2)c([N+](=O)[O-])c1 |  | Survivors (Mus musculus [4]): 5; T/C (Mus musculus [5]): 37%
CCc1nc(N)nc(N)c1-c1ccc(NCc2ccccc2)c([N+](=O)[O-])c1 | 19 | 
CN(Cc1cnc2nc(N)nc(N)c2n1)c1ccc(C(=O)N[C@@H](CCC(=O)O)C(=O)O)cc1 [METHOTREXATE] |  | T/C (Mus musculus [6]): 92%; Survivors (Mus musculus [7]): 5
Cc1nc(N)nc(N)c1-c1ccc(Cl)c(Cl)c1 [METOPRINE] |  | T/C (Mus musculus [6]): <8%; Survivors (Mus musculus [7]): 1

Reference: ChEMBL document CHEMBL1130351, “Nonclassical 2,4-diamino-5-aryl-6-ethylpyrimidine antifolates: activity as inhibitors of dihydrofolate reductase from Pneumocystis carinii and Toxoplasma gondii and as antitumor agents” (J Med Chem, 1997)
